# Measurements published in ChEMBL document CHEMBL3124882, “Semi-synthesis of acylated triterpenes from olive-oil industry wastes for the development of anticancer and anti-HIV agents” (Eur J Med Chem, 2014).
# Calls of active or inactive are those of the source. The rule behind the calls is not given here.
# Tests used:
# [1] = system: B16-F10; assay: Induction of apoptosis in mouse B16F10 cells assessed as early apoptotic cells at IC50 after 72 hrs by annexin V-FITC/propidium iodide staining-based FACS analysis (reference value: 3.9 +/- 0.4%); type: functional
# [2] = system: B16-F10; assay: Induction of apoptosis in mouse B16F10 cells assessed as normal cells at IC50 after 72 hrs by annexin V-FITC/propidium iodide staining-based FACS analysis (reference value: 77.9 +/- 1.5%); type: functional
# [3] = system: B16-F10; assay: Induction of apoptosis in mouse B16F10 cells assessed as late apoptotic cells at 2 X IC50 after 72 hrs by annexin V-FITC/propidium iodide staining-based FACS analysis (reference value: 9.8 +/- 2.2%); type: functional
# [4] = system: B16-F10; assay: Induction of ROS generation in mouse B16F10 cells at IC50 to 2 X IC50 after 72 hrs by rhodamine123/propidium iodide staining-based FACS analysis; type: functional, cell-based
# In short: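 B16F10 cells, 11·10^4 per well, treated 72 h at IC50 or 2×IC50, then given fresh medium with dihydrorhodamine 123 at a final 5 µg/mL for 30 min. Cells washed, resuspended in PBS and read by flow cytometry for Rh123 and PI fluorescence (excitation 500 nm, emission 536 nm). Rh123+ cells scored ROS-positive regardless of PI. Three experiments in duplicate, mean ± S.E.M.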
# [5] = system: B16-F10; assay: Induction of apoptosis in mouse B16F10 cells assessed as late apoptotic cells at IC50 after 72 hrs by annexin V-FITC/propidium iodide staining-based FACS analysis (reference value: 9.8 +/- 2.2%); type: functional
# [6] = system: B16-F10; assay: Induction of apoptosis in mouse B16F10 cells assessed as necrotic cells at IC50 after 72 hrs by annexin V-FITC/propidium iodide staining-based FACS analysis (reference value: 4.0 +/- 0.6%); type: functional
# [7] = system: B16-F10; assay: Induction of apoptosis in mouse B16F10 cells assessed as necrotic cells at 2 X IC50 after 72 hrs by annexin V-FITC/propidium iodide staining-based FACS analysis (reference value: 4.0 +/- 0.6%); type: functional
# [8] = system: B16-F10; assay: Induction of apoptosis in mouse B16F10 cells assessed as early apoptotic cells at 2 X IC50 after 72 hrs by annexin V-FITC/propidium iodide staining-based FACS analysis (reference value: 3.9 +/- 0.4%); type: functional
# [9] = system: B16-F10; assay: Induction of apoptosis in mouse B16F10 cells assessed as normal cells at 2 X IC50 after 72 hrs by annexin V-FITC/propidium iodide staining-based FACS analysis (reference value: 77.9 +/- 1.5%); type: functional
# [10] = system: B16-F10; assay: Induction of apoptosis in mouse B16F10 cells assessed as total apoptotic cells at IC50 after 72 hrs by annexin V-FITC/propidium iodide staining-based FACS analysis (reference value: 13.7 +/- 2.7%); type: functional
# [11] = system: B16-F10; assay: Induction of apoptosis in mouse B16F10 cells assessed as total apoptotic cells at 2 X IC50 after 72 hrs by annexin V-FITC/propidium iodide staining-based FACS analysis (reference value: 13.7 +/- 2.7%); type: functional
# [12] = system: B16-F10; assay: Cytotoxicity against mouse B16F10 cells after 72 hrs by MTT assay; type: functional, cell-based; conditions: B16-F10, 72 h
# In short: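 B16F10 cells (DMEM, 2 mM glutamine, 10% heat-inactivated FCS, penicillin/streptomycin; subconfluent) seeded at 11·10^3 per well and exposed to 0–80 µg/mL for 72 h. Compounds were diluted from a 10 mg/mL stock in 50% DMSO/PBS. MTT 0.5 mg/mL for 2 h, formazan dissolved in DMSO, absorbance at 550 nm. Viability is relative to untreated controls; IC50 from four assays of six replicates, mean ± S.E.M.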
# [13] = biological target: Protease (Human immunodeficiency virus 1, UniProt Q9YQ12); assay: Inhibition of HIV1 recombinant protease expressed in Escherichia coli using Abz-Ala-Arg-Val-Nle-Tyr(NO2)-Glu-Ala-Nle-NH2 as substrate by FRET assay
# Chain of Protease (Q9YQ12 whole entry): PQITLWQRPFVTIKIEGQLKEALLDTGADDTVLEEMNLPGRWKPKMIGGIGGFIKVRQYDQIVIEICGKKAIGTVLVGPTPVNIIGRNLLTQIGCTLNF
Compound,Activity [1] [%],Activity [2] [%],Activity [3] [%],Activity [4],Activity [5] [%],Activity [6] [%],Activity [7] [%],Activity [8] [%],Activity [9] [%],Activity [10] [%],Activity [11] [%],IC50 [12] [µM],IC50 [13] [nM]
CC(C)(CC(=O)O)CC(=O)O[C@H]1CC[C@]2(C)[C@H]3CC=C4[C@@H]5CC(C)(C)CC[C@]5(C(=O)OCc5ccccc5)CC[C@@]4(C)[C@]3(C)CC[C@H]2C1(C)C,44,8.3,36.1,Active,42.6,5.3,6.4,52.8,4.9,86.5,88.8,14.2,
CC1(C)CC[C@]2(C(=O)O)CC[C@]3(C)C(=CC[C@@H]4[C@@]5(C)CC[C@H](OC(=O)c6ccccc6)C(C)(C)[C@@H]5CC[C@]43C)[C@@H]2C1,14,44.6,50.5,Active,37.6,3.8,8.5,9.5,31.6,51.6,60,162,
CC1(C)CC[C@]2(C(=O)OCc3ccccc3)CC[C@]3(C)C(=CC[C@@H]4[C@@]5(C)CC[C@H](OC(=O)c6ccccc6C(=O)O)C(C)(C)[C@@H]5CC[C@]43C)[C@@H]2C1,64.3,3.9,28.5,inactive,30.3,1.5,1,66.9,3.7,94.6,95.4,26.8,400
CC(=O)O[C@@H]1C[C@]2(C)[C@H]3CC=C4[C@@H]5CC(C)(C)CC[C@]5(C(=O)O)CC[C@@]4(C)[C@]3(C)CC[C@H]2C(C)(C)[C@H]1OC(C)=O,8.7,31.4,59.3,Active,52.9,7.1,1.5,29.6,9.7,61.6,88.9,44.1,
CC1(C)CC[C@]2(C(=O)OCc3ccccc3)CC[C@]3(C)C(=CC[C@@H]4[C@@]5(C)C[C@@H](OC(=O)CCCC(=O)O)[C@H](O)C(C)(C)[C@@H]5CC[C@]43C)[C@@H]2C1,10.6,73.3,19.8,Active,14.6,1.6,0.9,59.1,20.2,25.2,78.9,63.2,
CCCC(=O)O[C@@H]1C[C@]2(C)[C@H]3CC=C4[C@@H]5CC(C)(C)CC[C@]5(C(=O)O)CC[C@@]4(C)[C@]3(C)CC[C@H]2C(C)(C)[C@H]1O,55.6,21,30,Active,22.1,1.2,6.8,53,10.2,77.7,83,107,
CCC(=O)O[C@H]1CC[C@]2(C)[C@H]3CC=C4[C@@H]5CC(C)(C)CC[C@]5(C(=O)O)CC[C@@]4(C)[C@]3(C)CC[C@H]2C1(C)C,47,24.3,16.5,Active,27.4,1.3,2,44.3,37.2,74.4,60.8,161,
CC1(C)CC[C@]2(C(=O)OCc3ccccc3)CC[C@]3(C)C(=CC[C@@H]4[C@@]5(C)C[C@@H](OC(=O)c6ccccc6C(=O)O)[C@H](O)C(C)(C)[C@@H]5CC[C@]43C)[C@@H]2C1,42.2,32.8,46.2,inactive,22.5,2.5,7.5,43.6,2.9,64.7,89.7,73.2,800
CC(=O)O[C@H]1CC[C@]2(C)[C@H]3CC=C4[C@@H]5CC(C)(C)CC[C@]5(C(=O)O)CC[C@@]4(C)[C@]3(C)CC[C@H]2C1(C)C [ACETYL OLEANOLIC ACID],14.4,39.5,33.4,Active,40.3,5.8,5.7,14.6,46.3,54.7,48,64.7,3400
CC1(C)CC[C@]2(C(=O)OCc3ccccc3)CC[C@]3(C)C(=CC[C@@H]4[C@@]5(C)CC[C@H](OC(=O)CCCC(=O)O)C(C)(C)[C@@H]5CC[C@]43C)[C@@H]2C1,20.6,25.8,24.6,inactive,37.9,15.9,1.6,65.8,8.1,58.4,90.4,29.9,
CCCCCC(=O)O[C@@H]1C[C@]2(C)[C@H]3CC=C4[C@@H]5CC(C)(C)CC[C@]5(C(=O)O)CC[C@@]4(C)[C@]3(C)CC[C@H]2C(C)(C)[C@H]1O,42.4,34.8,17.5,Active,19,3.9,1.1,62.7,18.9,61.4,80.2,34.6,124000
CC(C)(CC(=O)O)CC(=O)O[C@@H]1C[C@]2(C)[C@H]3CC=C4[C@@H]5CC(C)(C)CC[C@]5(C(=O)OCc5ccccc5)CC[C@@]4(C)[C@]3(C)CC[C@H]2C(C)(C)[C@H]1O,16.5,35.4,65.3,Active,46.3,1.8,5.6,26.9,2.2,62.8,92.2,28.3,
